Laboratory results reported in ChEMBL document CHEMBL1146146, “Redesign of aminoglycosides for treatment of human genetic diseases caused by premature stop mutations” (2006).

How the values were obtained:
Bacillus subtilis [1] = experiment: Antibacterial activity against Bacillus subtilis ATCC 6633 at 80 ug/ml; type: functional
Escherichia coli [2] = experiment: Antibacterial activity against Escherichia coli ATCC 25922 at 80 ug/ml; type: functional
[3] = test system: Protocadherin-15 (Homo sapiens), Q96QU1 [R3X]; experiment: Effect on human PCDH15 R3X mutation translation level at 80 ug/ml
Method in brief: (§1)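 In vitro transcription-translation of a reporter plasmid carrying the PCDH15 R3X nonsense mutation (premature UGA C stop), with [35S]methionine and a range of drug concentrations. Products were resolved by SDS-PAGE and quantified by PhosphorImager. Suppression is the 35-kDa product as a share of total (35 + 25 kDa) protein. Translation level is total protein at each concentration relative to the drug-free reaction. Values are means of ≥3 independent experiments; sulfate salts were tested.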

[4] = test system: Protocadherin-15 (Homo sapiens), Q96QU1 [R3X]; experiment: Suppression of human PCDH15 R3X mutation at 80 ug/ml; method in brief: as §1
Escherichia coli [5] = experiment: Antibacterial activity against Escherichia coli ATCC 25922 at 30 ug/ml; type: functional, organism-based
[6] = test system: Protocadherin-15 (Homo sapiens), Q96QU1 [R3X]; experiment: Effect on human PCDH15 R3X mutation translation level at 30 ug/ml; method in brief: as §1
Target sequence in this assay (Q96QU1 other isoform, or with tags, fused parts or gaps): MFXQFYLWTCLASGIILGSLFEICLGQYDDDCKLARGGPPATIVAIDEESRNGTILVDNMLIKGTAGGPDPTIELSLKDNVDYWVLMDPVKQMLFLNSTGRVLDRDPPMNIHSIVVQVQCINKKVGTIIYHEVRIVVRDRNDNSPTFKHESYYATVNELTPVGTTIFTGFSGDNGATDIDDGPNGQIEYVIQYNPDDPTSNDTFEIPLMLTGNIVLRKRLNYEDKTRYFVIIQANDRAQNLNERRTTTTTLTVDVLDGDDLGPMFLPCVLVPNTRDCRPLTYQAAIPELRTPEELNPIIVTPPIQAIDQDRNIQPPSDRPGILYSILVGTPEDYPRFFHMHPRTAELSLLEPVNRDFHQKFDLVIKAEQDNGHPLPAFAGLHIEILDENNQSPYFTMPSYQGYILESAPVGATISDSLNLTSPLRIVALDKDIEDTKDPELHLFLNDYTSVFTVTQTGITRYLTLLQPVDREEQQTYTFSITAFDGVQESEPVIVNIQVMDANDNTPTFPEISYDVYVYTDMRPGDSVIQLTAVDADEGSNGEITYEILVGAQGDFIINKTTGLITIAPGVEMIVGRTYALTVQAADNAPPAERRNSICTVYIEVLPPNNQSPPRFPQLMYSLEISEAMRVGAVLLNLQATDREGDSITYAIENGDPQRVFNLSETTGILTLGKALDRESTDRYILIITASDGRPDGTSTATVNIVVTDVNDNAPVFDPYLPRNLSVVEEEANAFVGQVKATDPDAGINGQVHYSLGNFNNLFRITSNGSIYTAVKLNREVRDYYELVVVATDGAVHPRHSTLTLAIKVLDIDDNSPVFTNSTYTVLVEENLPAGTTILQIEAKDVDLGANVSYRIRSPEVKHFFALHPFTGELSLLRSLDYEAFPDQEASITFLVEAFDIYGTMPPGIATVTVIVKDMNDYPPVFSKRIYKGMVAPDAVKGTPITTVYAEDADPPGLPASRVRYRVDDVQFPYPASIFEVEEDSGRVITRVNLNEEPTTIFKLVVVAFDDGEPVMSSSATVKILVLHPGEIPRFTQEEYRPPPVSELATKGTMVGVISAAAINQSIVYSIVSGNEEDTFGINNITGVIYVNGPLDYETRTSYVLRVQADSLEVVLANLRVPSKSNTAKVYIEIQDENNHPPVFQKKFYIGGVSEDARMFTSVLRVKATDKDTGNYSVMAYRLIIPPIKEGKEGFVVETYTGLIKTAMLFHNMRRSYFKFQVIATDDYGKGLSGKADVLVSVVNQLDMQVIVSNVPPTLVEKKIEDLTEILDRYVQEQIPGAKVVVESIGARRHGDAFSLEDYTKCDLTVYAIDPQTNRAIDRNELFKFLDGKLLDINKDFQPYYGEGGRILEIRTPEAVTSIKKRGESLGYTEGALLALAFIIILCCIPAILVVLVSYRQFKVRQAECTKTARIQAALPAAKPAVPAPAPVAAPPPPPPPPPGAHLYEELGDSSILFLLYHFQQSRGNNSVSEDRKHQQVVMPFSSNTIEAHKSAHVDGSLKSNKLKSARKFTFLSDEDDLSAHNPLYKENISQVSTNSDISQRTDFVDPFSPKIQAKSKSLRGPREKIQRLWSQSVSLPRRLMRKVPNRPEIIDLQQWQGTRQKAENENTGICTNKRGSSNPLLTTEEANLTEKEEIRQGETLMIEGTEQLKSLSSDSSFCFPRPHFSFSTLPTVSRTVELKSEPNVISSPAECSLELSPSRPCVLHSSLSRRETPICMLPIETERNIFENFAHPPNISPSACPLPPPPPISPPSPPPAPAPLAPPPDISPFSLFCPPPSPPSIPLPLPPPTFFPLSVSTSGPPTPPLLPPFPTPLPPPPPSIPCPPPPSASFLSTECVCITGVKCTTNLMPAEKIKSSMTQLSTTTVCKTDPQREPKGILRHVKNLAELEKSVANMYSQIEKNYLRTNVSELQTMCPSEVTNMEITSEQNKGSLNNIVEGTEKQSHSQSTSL

Bacillus subtilis [7] = experiment: Antibacterial activity against Bacillus subtilis ATCC 6633 at 30 ug/ml; type: functional, organism-based
[8] = test system: Protocadherin-15 (Homo sapiens), Q96QU1 [R3X]; experiment: Suppression of human PCDH15 R3X mutation at 30 ug/ml; method in brief: as §1
Target sequence in this assay (Q96QU1 other isoform, or with tags, fused parts or gaps): as above

Escherichia coli [9] = experiment: Antibacterial activity against Escherichia coli ATCC 25922 at 160 ug/ml; type: functional
[10] = test system: Protocadherin-15 (Homo sapiens), Q96QU1 [R3X]; experiment: Suppression of human PCDH15 R3X mutation at 160 ug/ml; method in brief: as §1
Bacillus subtilis [11] = experiment: Antibacterial activity against Bacillus subtilis ATCC 6633 at 160 ug/ml; type: functional
[12] = test system: Protocadherin-15 (Homo sapiens), Q96QU1 [R3X]; experiment: Effect on human PCDH15 R3X mutation translation level at 160 ug/ml; method in brief: as §1
Bacillus subtilis [13] = experiment: Antibacterial activity against Bacillus subtilis ATCC 6633 at 40 ug/ml; type: functional
[14] = test system: Protocadherin-15 (Homo sapiens), Q96QU1 [R3X]; experiment: Suppression of human PCDH15 R3X mutation at 40 ug/ml
Method in brief: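 The PCDH15 R3X (UGA C) reporter is coupled-transcribed and translated in vitro in the presence of [35S]methionine, then run on SDS–PAGE with PhosphorImager quantification. Suppression is the fraction of the 35-kDa read-through product out of total protein (35-kDa plus 25-kDa truncated product). Values are averages of at least three independent experiments.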

Escherichia coli [15] = experiment: Antibacterial activity against Escherichia coli ATCC 25922 at 40 ug/ml; type: functional
[16] = test system: Protocadherin-15 (Homo sapiens), Q96QU1 [R3X]; experiment: Effect on human PCDH15 R3X mutation translation level at 40 ug/ml
Method in brief: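 Reporter plasmid carrying the PCDH15 R3X nonsense mutation (premature UGA C stop codon) is transcribed and translated in vitro with [35S]methionine and drug added. Products are resolved by SDS–PAGE and quantified by PhosphorImager. Translation level is total protein (35 + 25 kDa) at each drug concentration relative to total protein without drug. Values are means of at least three independent experiments.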

## N[C@H]1[C@@H](O[C@H]2[C@H](O)[C@@H](O)[C@H](N)C[C@@H]2N)O[C@H](CO)[C@@H](O)[C@@H]1O.O=S(=O)(O)O [PAROMAMINE SULFATE]
Bacillus subtilis [1]
  MIC: 128 µg/mL
Escherichia coli [2]
  MIC: 512 µg/mL
[3]
  Activity: 74%
[4]
  Activity: 6.2%

## N[C@H]1[C@@H](O[C@H]2[C@H](O[C@@H]3O[C@H](CO)[C@@H](O)[C@H]3O)[C@@H](O)[C@H](N)C[C@@H]2N)O[C@H](CO)[C@@H](O)[C@@H]1O.O=S(=O)(O)O
Bacillus subtilis [1]
  MIC: 64 µg/mL
Escherichia coli [2]
  MIC: 256 µg/mL
[3]
  Activity: 100%
[4]
  Activity: 1.3%

## GENTAMICIN SULFATE
Escherichia coli [5]
  MIC: 4 µg/mL
[6]
  Activity: 40%
Bacillus subtilis [7]
  MIC: < 0.5 µg/mL
[8]
  Activity: 49%

## N[C@H]1[C@@H](O[C@H]2[C@H](O)[C@@H](O)[C@H](N)C[C@@H]2N)O[C@H](CO)[C@@H](O)[C@@H]1OCO[C@@H]1[C@@H](N)[C@@H](O[C@H]2[C@H](O)[C@@H](O)[C@H](N)C[C@@H]2N)O[C@H](CO)[C@H]1O.O=S(=O)(O)O
Bacillus subtilis [1]
  MIC: 48 µg/mL
Escherichia coli [2]
  MIC: 96 µg/mL
[3]
  Activity: 22%
[4]
  Activity: < 1%

## NC[C@@H]1O[C@H](O[C@@H]2[C@@H](O)[C@H](O[C@H]3O[C@H](CO)[C@@H](O)[C@H](O)[C@H]3N)[C@@H](N)C[C@H]2N)[C@@H](O)[C@H]1O.O=S(=O)(O)O
Bacillus subtilis [1]
  MIC: 192 µg/mL
Escherichia coli [2]
  MIC: > 512 µg/mL
[3]
  Activity: 75%
[4]
  Activity: 4.4%

## NC[C@H]1O[C@@H](O[C@@H]2[C@@H](N)[C@@H](O[C@H]3[C@H](O)[C@@H](O)[C@H](N)C[C@@H]3N)O[C@H](CO)[C@H]2O)[C@H](O)[C@@H]1O.O=S(=O)(O)O
Bacillus subtilis [1]
  MIC: 48 µg/mL
Escherichia coli [2]
  MIC: 192 µg/mL
[3]
  Activity: 98%
[4]
  Activity: 2.9%

## N[C@H]1[C@@H](O[C@H]2[C@H](O)[C@@H](O)[C@H](N)C[C@@H]2N)O[C@H](CO)[C@@H](O)[C@@H]1O[C@@H]1O[C@H](CO)[C@@H](O)[C@H]1O.O=S(=O)(O)O
Escherichia coli [9]
  MIC: > 512 µg/mL
[10]
  Activity: < 1%
Bacillus subtilis [11]
  MIC: > 512 µg/mL
[12]
  Activity: 82%

## NC[C@H]1O[C@@H](O[C@@H]2[C@@H](O)[C@H](N)C[C@H](N)[C@H]2O[C@H]2O[C@H](CO)[C@@H](O)[C@H](O)[C@H]2N)[C@H](O)[C@@H]1O.O=S(=O)(O)O
Bacillus subtilis [1]
  MIC: 48 µg/mL
Escherichia coli [2]
  MIC: > 512 µg/mL
[3]
  Activity: 72%
[4]
  Activity: 21%

## NC[C@@H]1O[C@H](O[C@H]2[C@@H](O)[C@H](O[C@@H]3[C@@H](O)[C@H](N)C[C@H](N)[C@H]3O[C@H]3O[C@H](CO)[C@@H](O)[C@H](O)[C@H]3N)O[C@@H]2CO)[C@H](N)[C@@H](O)[C@@H]1O.O=S(=O)(O)O [PAROMOMYCIN SULFATE]
Bacillus subtilis [1]
  MIC: 128 µg/mL
Escherichia coli [2]
  MIC: 512 µg/mL
Bacillus subtilis [13]
  MIC: 8 µg/mL
[14]
  Activity: 49%
[3]
  Activity: 74%
[4]
  Activity: 6.2%
Escherichia coli [15]
  MIC: 12 µg/mL
[16]
  Activity: 40%

## N[C@H]1[C@@H](O[C@H]2[C@H](O)[C@@H](O[C@H]3O[C@@H](CO)[C@H](O)[C@@H]3O)[C@H](N)C[C@@H]2N)O[C@H](CO)[C@@H](O)[C@@H]1O.O=S(=O)(O)O
Bacillus subtilis [1]
  MIC: 96 µg/mL
Escherichia coli [2]
  MIC: 256 µg/mL
[3]
  Activity: 74%
[4]
  Activity: 1.5%

## N[C@H]1[C@@H](O[C@H]2[C@H](O)[C@@H](O)[C@H](N)C[C@@H]2N)O[C@H](CO)[C@@H](O)[C@H]1N.O=S(=O)(O)O
Bacillus subtilis [1]
  MIC: 48 µg/mL
Escherichia coli [2]
  MIC: 192 µg/mL
[3]
  Activity: 71%
[4]
  Activity: 2%
